Lipid droplet = modulators of hepatic lipid droplet formation; AML12 mouse hepatocytes, oleate lipid droplets, BODIPY imaging; inhibition, % at 6.5 µM; 0.4% of 240,000 active;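 active means lipid droplet intensity inhibited by at least 50%, with more than 500 cells counted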
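Technique: fluorescence imaging, 20x objective, two fields per well / Assay system: AML12 hepatocytes (mouse) / Measure: % inhibition of lipid droplet signal / Doses: 6.5 µM single-point dosing / Incubation: overnight exposure / Reagent: 100 µM oleic acid challenge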
MEKK2mut PB1 HTS = signal of MEK5 binding to mutant human MEKK2 PB1 domain. bead flow cytometry, Alexa488-MEK5 binding to MEKK2 mutant. percent response, % at 10 µM. 0.35% of 290,000 active. AID 1530; in the data active means percent response above about 24%, passing the limit was not always enough
MEKK2wt PB1 HTS = raises or lowers MEK5 binding to wildtype human MEKK2 PB1 domain. bead flow cytometry, Alexa488-MEK5 binding to MEKK2 WT; actives lie on both sides. binding response (% of control), % at 10 µM. Q9Y2U5. 1.1% of 290,000 active; in the data active means binding response below about 67% or above about 130%
MEKK3 PB1 HTS = raises or lowers MEK5 binding to the human MEKK3 PB1 domain; bead-based flow cytometry, Alexa488-MEK5 binding to MEKK3; actives lie on both sides; 0 = blocked by unlabeled MEK5, 100 = vehicle; binding response (% of control), % at 10 µM; 1.4% of 290,000 active;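 active means binding response more than 3 SD above or below the average of its plate-row segment, actives on both sides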;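 further: Alexa488 bead fluorescence after subtracting the streptavidin-only scavenger bead signal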
Target sequence (Q99759 whole entry, looked up, the tested form may be a part): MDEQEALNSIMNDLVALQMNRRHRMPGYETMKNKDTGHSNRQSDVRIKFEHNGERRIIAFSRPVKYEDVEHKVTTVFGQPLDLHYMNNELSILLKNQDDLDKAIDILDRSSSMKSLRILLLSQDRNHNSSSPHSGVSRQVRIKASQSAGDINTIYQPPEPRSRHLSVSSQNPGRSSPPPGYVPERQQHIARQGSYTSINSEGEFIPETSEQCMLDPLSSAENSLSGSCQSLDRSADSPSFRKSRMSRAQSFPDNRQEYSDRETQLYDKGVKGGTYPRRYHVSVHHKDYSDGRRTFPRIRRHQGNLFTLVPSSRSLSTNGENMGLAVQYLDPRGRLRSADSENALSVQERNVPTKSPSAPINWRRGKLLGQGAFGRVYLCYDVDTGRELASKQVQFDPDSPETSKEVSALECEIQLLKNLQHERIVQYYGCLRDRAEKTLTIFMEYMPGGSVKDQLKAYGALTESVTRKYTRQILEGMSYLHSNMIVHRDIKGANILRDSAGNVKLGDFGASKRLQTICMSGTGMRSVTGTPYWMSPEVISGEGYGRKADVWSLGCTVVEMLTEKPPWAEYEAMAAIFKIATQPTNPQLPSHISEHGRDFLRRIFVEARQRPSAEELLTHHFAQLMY
MEKK2wt confirm = raises or lowers MEK5 binding to wildtype human MEKK2, retest. shares compounds with MEKK3 PB1 HTS. bead flow cytometry, Alexa488-MEK5 binding to MEKK2 WT; actives lie on both sides. binding response (% of control), % at 10 µM. 2.4% of 5,900 active. AID 1892; in the data active means binding response below about 16% or above about 210%; inactive means in between
MEKK2mut-MEK5 = signal of MEK5 binding to mutant human MEKK2, retest; shares compounds with MEKK3 PB1 HTS; bead flow cytometry, Alexa488-MEK5 binding to MEKK2 mutant; percent response, % at 10 µM; 2% of 5,900 active; AID 1893; in the data active means percent response mostly above about 71%, no sharp cut-off; inactive means mostly below about 38%;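 further: higher means compound restores mutant binding toward wildtype level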
MEKK3-MEK5 inh = MEKK3-MEK5 PB1 inhibition, single concentration confirmation; shares compounds with MEKK3 PB1 HTS; bead flow cytometry, Alexa488-MEK5 binding to MEKK3; active compounds read low; binding response (% of control), % at 10 µM; 1.8% of 5,900 active;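 active means binding response below 72% of control, or above a set upper limit, though filed actives all read lower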;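 further: 100% = DMSO only wells and 0% = binding blocked by excess unlabeled MEK5; lower values mean stronger disruption of MEK5 binding to MEKK3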
Starred values were filed as active, the others as inactive; [ ] = dose if it differs, or a comment. Shown are actives, neighbours in structure and some others; about 2.6% of the full set was active somewhere.

`CCOc1ccc2[nH]cc(-c3csc(N)n3)c2c1` gave MEKK2mut PB1 HTS -5.0, MEKK2wt PB1 HTS 90.0 and MEKK3 PB1 HTS 85.0.
Screening CC1CC1C(=O)OCC(=O)Nc1ccc(N=Nc2ccccc2)cc1 (configuration not stated) returned Lipid droplet -21.8, MEKK2mut PB1 HTS 5.0, MEKK2wt PB1 HTS 107.0, MEKK3 PB1 HTS 136.0*, MEKK2wt confirm 99.0, MEKK2mut-MEK5 -3.0 and MEKK3-MEK5 inh 95.0.
O=C(Cc1nnc(NC(=O)Nc2ccc(F)cc2)s1)NCc1ccccc1 was read as Lipid droplet 2.1, MEKK2mut PB1 HTS -5.0, MEKK2wt PB1 HTS 91.0 and MEKK3 PB1 HTS 92.0.
`CC(C)CC(=O)Nc1ccc(-c2nc3ccccc3c(=O)[nH]2)cc1` gave Lipid droplet -0.4, MEKK2mut PB1 HTS 0.0, MEKK2wt PB1 HTS 96.0 and MEKK3 PB1 HTS 99.0.
COc1ccc(N2C(=O)/C(=C/c3ccc([N+](=O)[O-])cc3)N=C2C)cc1 was read as Lipid droplet -4.3, MEKK2mut PB1 HTS -13.0, MEKK2wt PB1 HTS 81.0 and MEKK3 PB1 HTS 93.0.
Screening CN(C)CCCN(C(=O)c1ccco1)c1nc2c(F)cccc2s1 returned Lipid droplet -12.4, MEKK2mut PB1 HTS 68.0*, MEKK2wt PB1 HTS 101.0, MEKK3 PB1 HTS 62.0*[inhibitor], MEKK2wt confirm 107.0, MEKK2mut-MEK5 7.0 and MEKK3-MEK5 inh 102.0.
Screening Cc1cc2ccccc2n1CCNC(=O)c1ccc(S(=O)(=O)N2CCCCC2)cc1 returned Lipid droplet -20.3, MEKK2mut PB1 HTS -7.0, MEKK2wt PB1 HTS 79.0, MEKK3 PB1 HTS 82.0*[inhibitor], MEKK2wt confirm 80.0, MEKK2mut-MEK5 -3.0 and MEKK3-MEK5 inh 89.0.
For COc1ccccc1CCNC(=O)CC1C(=O)NCCN1CCCc1ccccc1 (configuration not stated) the results were Lipid droplet -15.6, MEKK2mut PB1 HTS 26.0*, MEKK2wt PB1 HTS 138.0*, MEKK3 PB1 HTS 109.0, MEKK2wt confirm 113.0, MEKK2mut-MEK5 6.0 and MEKK3-MEK5 inh 101.0.
Screening COc1ccccc1OCC(O)CN1CCN(C(=O)c2ccccc2)CC1 (configuration not stated) returned Lipid droplet 1.1, MEKK2mut PB1 HTS 4.0, MEKK2wt PB1 HTS 110.0 and MEKK3 PB1 HTS 105.0.
Screening Cc1ccc(-c2cc3ccccc3nc2N2CCOCC2)cc1 returned Lipid droplet 1.2, MEKK2mut PB1 HTS -9.0, MEKK2wt PB1 HTS 85.0, MEKK3 PB1 HTS 75.0*[inhibitor], MEKK2wt confirm 106.0, MEKK2mut-MEK5 3.0 and MEKK3-MEK5 inh 109.0.
CC(C)Oc1ccc(C(=O)NCCCNC(=O)c2cccnc2)cc1 was read as Lipid droplet 6.3, MEKK2mut PB1 HTS 0.0, MEKK2wt PB1 HTS 103.0 and MEKK3 PB1 HTS 103.0.
Cc1[nH]nc2c1C(c1cccs1)C1=C(CC(C)(C)CC1=O)N2 (configuration not stated) was read as Lipid droplet -20.9, MEKK2mut PB1 HTS 5.0, MEKK2wt PB1 HTS 101.0 and MEKK3 PB1 HTS 105.0.
Screening CSc1ccccc1C(=O)Nc1cc2c(cc1C(=O)O)OCCCO2 returned Lipid droplet -2.7, MEKK2mut PB1 HTS -1.0, MEKK2wt PB1 HTS 94.0 and MEKK3 PB1 HTS 99.0.
For COc1cc(C)ccc1OCCOCCOc1ccc([N+](=O)[O-])cc1 the results were Lipid droplet -36.9, MEKK2mut PB1 HTS 1.0, MEKK2wt PB1 HTS 105.0, MEKK3 PB1 HTS 134.0*, MEKK2wt confirm 104.0, MEKK2mut-MEK5 -3.0 and MEKK3-MEK5 inh 99.0.
For S=C(Nc1ccc(Cl)cc1Cl)NC1CCN(Cc2ccccc2)CC1 the results were Lipid droplet -3.9, MEKK2mut PB1 HTS 53.0*, MEKK2wt PB1 HTS 96.0, MEKK3 PB1 HTS 108.0, MEKK2wt confirm 123.0, MEKK2mut-MEK5 14.0 and MEKK3-MEK5 inh 106.0.
Screening N#Cc1c(-c2ccccc2)nc(-c2ccccc2)nc1N1CCOCC1 returned Lipid droplet 10.9, MEKK2mut PB1 HTS 5.0, MEKK2wt PB1 HTS 98.0 and MEKK3 PB1 HTS 100.0.
`CCOc1ccc(C(=O)NNC2CC(=O)N(CCc3ccccc3)C2=O)cc1OC` (configuration not stated) gave Lipid droplet 3.7, MEKK2mut PB1 HTS -5.0, MEKK2wt PB1 HTS 0.0*[inhibitor], MEKK3 PB1 HTS 0.0*[inhibitor], MEKK2wt confirm 102.0, MEKK2mut-MEK5 0.0 and MEKK3-MEK5 inh 104.0.
Screening Nc1nc(Nc2ccccc2)nc2ccccc12 returned MEKK2mut PB1 HTS 9.0, MEKK2wt PB1 HTS 117.0 and MEKK3 PB1 HTS 102.0.
`Cc1ccc(NC(=O)CC2SC(=Nc3ccc(O)cc3)NC2=O)cc1` (configuration not stated) gave Lipid droplet 3.1, MEKK2mut PB1 HTS 0.0, MEKK2wt PB1 HTS 115.0, MEKK3 PB1 HTS 133.0*, MEKK2wt confirm 123.0, MEKK2mut-MEK5 10.0 and MEKK3-MEK5 inh 106.0.
Screening COc1ccc(N(C)C(=O)C2CCN(S(=O)(=O)c3cccc4nonc34)CC2)c(OC)c1 returned Lipid droplet -19.3, MEKK2mut PB1 HTS -2.0, MEKK2wt PB1 HTS 95.0 and MEKK3 PB1 HTS 96.0.
COc1cc(/C=C(\C#N)C(=O)Nc2ccccc2C(=O)O)cc(Cl)c1OC was read as Lipid droplet -3.2, MEKK2mut PB1 HTS -17.0, MEKK2wt PB1 HTS 56.0, MEKK3 PB1 HTS 43.0*[inhibitor], MEKK2wt confirm 106.0, MEKK2mut-MEK5 6.0 and MEKK3-MEK5 inh 106.0.
CCCCCCCCCCOC(=O)Cn1c(COc2ccccc2C)[n+](C)c2ccccc21 was read as Lipid droplet -62.2, MEKK2mut PB1 HTS 141.0*, MEKK2wt PB1 HTS 293.0*, MEKK3 PB1 HTS 115.0, MEKK2wt confirm 254.0*, MEKK2mut-MEK5 150.0* and MEKK3-MEK5 inh 111.0.
For COc1cc(-c2nc(C)c(C(C)=O)n2O)ccc1OCC(=O)Nc1ccc(Cl)cc1 the results were Lipid droplet 12.1, MEKK2mut PB1 HTS 5.0, MEKK2wt PB1 HTS 98.0 and MEKK3 PB1 HTS 101.0.
Screening Cc1ccc(C)c(NC(=S)N=Nc2c(O)n(C)c3ccc(S(=O)(=O)N4CCOCC4)cc23)c1 returned Lipid droplet 11.7, MEKK2mut PB1 HTS 1.0, MEKK2wt PB1 HTS 102.0, MEKK3 PB1 HTS 62.0*[inhibitor], MEKK2wt confirm 81.0, MEKK2mut-MEK5 -12.0 and MEKK3-MEK5 inh 83.0.
CN(C)c1cc[n+](CC(=O)c2ccc(Br)cc2)cc1 was read as Lipid droplet 3.1, MEKK2mut PB1 HTS -14.0, MEKK2wt PB1 HTS 91.0 and MEKK3 PB1 HTS 94.0.
For CCOC(=O)C1CCN(CC(O)COc2ccc(C(C)(C)CC)cc2)CC1 (configuration not stated) the results were MEKK2mut PB1 HTS -21.0, MEKK2wt PB1 HTS 0.0*[inhibitor], MEKK3 PB1 HTS 2.0*[inhibitor], MEKK2wt confirm 124.0, MEKK2mut-MEK5 13.0 and MEKK3-MEK5 inh 110.0.
